Data set [1] is described as follows: Cytotoxicity against HFF assessed as inhibition of cell viability after 3 days by trypan blue exclusion assay. In kind it is cell-based. To be noted: human, HFF cells.
Data set [2] is described as follows: Selectivity index, ratio of CC50 for HFF to EC50 for Human cytomegalovirus Towne infected in human foreskin fibroblasts. Summed up: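 SI calculated as CC50/EC50. CC50 from MTT assay in uninfected HFFs. EC50 from pp28-luciferase HCMV Towne inhibition in infected HFFs.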
Data set [3] has as its system Human betaherpesvirus 5. The data set is described as follows: Antiviral activity against Human cytomegalovirus Towne infected in HFF assessed as inhibition of viral replication by measuring pp28 expression at 72 hrs post-infection by luciferase assay. To be noted: Human betaherpesvirus 5, Towne. In kind it is functional, organism-based. The procedure, abridged:
(§1)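 HFFs infected with pp28-luciferase reporter HCMV at MOI 1 pfu/cell and treated across a concentration range. Luciferase activity read in cell lysates at 72 hpi. Triplicates in three independent experiments, mean ± SD. EC50 taken from dose-response curves.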

The nature of data set [4]: Cytotoxicity against HFF assessed as inhibition of cell viability after 3 days by MTT assay. In kind it is cell-based. To be noted: human, HFF cells. The procedure, abridged:
(§2)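 Uninfected HFFs exposed to a concentration range at 37 °C for 3 days. MTT (5 mg/mL stock in PBS) added for 3 h at 37 °C. Formazan dissolved in DMSO and absorbance read. Triplicates in three independent experiments, mean ± SD. CC50 from dose-response curves.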
Background: Formazan colour is commonly taken as a measure of viable cells.

Data set [5] in a line: Cytotoxicity against HFF assessed as inhibition of cell proliferation at 0.1 uM after 3 days by MTT assay. To be noted: human, HFF cells. In kind it is cell-based. The procedure, abridged:
as §2

In data set [6] the test system is HFF. The data set is described as follows: Cell cycle arrest in HFF infected with HCMV assessed as accumulation at G0/1 phase after 24 hrs by propidium iodide staining based flow cytometry. To be noted: human. In kind it is ADME. The procedure, abridged:
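HFFs serum-starved for 48 h, released, infected with Towne HCMV and treated with compound for 24 h. Cells trypsinized, permeabilized at −20 °C for 12 h, stained with propidium iodide and analysed by flow cytometry. Controls: serum-containing medium and GCV.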
In general terms: In flow cytometry, cells or beads pass a laser one at a time.

The subject of data set [7] is HFF. The data set is described as follows: Effect on mimosine-induced cell cycle arrest in HFF infected with HCMV assessed as accumulation at G0/1 phase treated for 1 day after incubation with mid-G1 inhibitor mimosine for 48 hrs by propidium iodide staining based flow cytometry. In kind it is ADME. To be noted: human, 24 h. Summed up: (§3)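 HFFs pretreated 48 h with mimosine or lovastatin, washed and released, then HCMV-infected and treated 24 h (1 day) with compound. Trypsinized, permeabilized at −20 °C for 12 h, stained with propidium iodide and analysed by flow cytometry.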

Data set [8] relates to HFF. Description: Effect on lovastatin-induced cell cycle arrest in HFF infected with HCMV assessed as accumulation at G0/1 phase treated for 24 hrs after incubation with early G1 inhibitor lovastatin for 48 hrs by propidium iodide staining based flow cytometry. In kind it is ADME. To be noted: human. Summed up: as §3
In data set [9] the test system is Human betaherpesvirus 5. The data set is described as follows: Antiviral activity against Human cytomegalovirus Towne infected in HFF assessed as inhibition of viral replication by measuring pp28 expression at 50 nM at 72 hrs post-infection by luciferase assay. In kind it is functional, organism-based. Summed up:
as §1

Data set [10] has as its system Human betaherpesvirus 5. The data set is described as follows: Antiviral activity against Human cytomegalovirus Towne infected in HFF assessed as decrease in virus DNA yield at 50 nM measured 96 hrs post-infection by real-time PCR analysis. In kind it is functional, organism-based. Summed up:
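HFFs infected with HCMV Towne at MOI 1 pfu/cell and treated for 4 days. Supernatants collected and viral DNA yield quantified by real-time PCR. Triplicate determinations in three independent experiments, reported as mean ± SD.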
For orientation: Quantitative PCR measures a nucleic acid by following its amplification.

Data set [11] relates to Human betaherpesvirus 5. Description: Antiviral activity against Human cytomegalovirus TB40 infected in HFF assessed as inhibition of viral replication at 50 nM after 3 days by GFP-based fluorescence analysis. In kind it is functional, organism-based. Summed up:
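Human foreskin fibroblasts (HFFs) infected with HCMV-TB40 (GFP-expressing) at MOI 1 pfu/cell, then treated with compound for 3 days. Read-out: GFP fluorescence, with a bright-field image for comparison.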

For data set [12], the system named is Human betaherpesvirus 5. Description: Antiviral activity against Human cytomegalovirus Towne infected in HFF assessed as plaque reduction at 50 nM measured 8 days post-infection. In kind it is functional, organism-based. Summed up: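 Plaque reduction assay with HCMV Towne in HFFs, read at 8 days postinfection. Triplicate determinations in three independent experiments, mean ± SD.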

From ChEMBL document CHEMBL3259699, “Digitoxin analogues with improved anticytomegalovirus activity” (ACS Med Chem Lett, 2014) come the findings set out here.

Calls of active or inactive are those of the source. The rule behind the calls is not given here.

The term CC50 denotes the concentration that lowers cell viability or growth by half. One may read the EC50 as the concentration at which the effect is half-maximal. By inhibition is commonly meant the change of the read-out against control, counted positive when it falls.

Turning to `C[C@@H]1O[C@@H](O[C@H]2CC[C@@]3(C)[C@H](CC[C@@H]4[C@@H]3CC[C@]3(C)[C@@H](C5=CC(=O)OC5)CC[C@]43O)C2)[C@H](O)[C@H](O)[C@H]1O`, the CC50 at 72 h came out at 2000 nM in [1] and 700 nM in data set [4]. Besides, the “Ratio CC50/EC50” value in data set [2] is 139. In addition, the EC50 with Human betaherpesvirus 5 [3] was found to be 4.8 nM.
For the compound `C[C@H]1O[C@H](O[C@H]2CC[C@@]3(C)[C@H](CC[C@@H]4[C@@H]3CC[C@]3(C)[C@@H](C5=CC(=O)OC5)CC[C@]43O)C2)CC[C@@H]1O`, the CC50 at 72 h in data set [1] stood at 4000 nM; in data set [4] it was 1100 nM. In addition, the “Ratio CC50/EC50” value in data set [2] is recorded as 29. For the same compound, the EC50 in the data set on Human betaherpesvirus 5 [3] was 37.5 nM.
In the case of `C[C@@H]1O[C@@H](O[C@H]2CC[C@@]3(C)[C@H](CC[C@@H]4[C@@H]3CC[C@]3(C)[C@@H](C5=CC(=O)OC5)CC[C@]43O)C2)CC[C@H]1O` [RAMNODIGIN], the figures for the CC50 at 72 h in data set [1] and in data set [4] were 4000 nM and 700 nM, respectively. The “Ratio CC50/EC50” value in [2] is listed as 174. The inhibition at 72 h, 0.1 µM in data set [5] was 50%. Further, in the data set on Human betaherpesvirus 5 [3], the EC50 worked out at 3.8 nM.
Turning to `C[C@@H]1O[C@@H](O[C@@H]2CC[C@H](O[C@H]3CC[C@@]4(C)[C@H](CC[C@@H]5[C@@H]4CC[C@]4(C)[C@@H](C6=CC(=O)OC6)CC[C@]54O)C3)O[C@H]2C)CC[C@H]1O`, the values for the CC50 at 72 h in [1] and in data set [4] were 7000 nM and 1100 nM, respectively. Further, in [2], the “Ratio CC50/EC50” value came out at 76. Further, in the data set with Human betaherpesvirus 5 [3], the EC50 amounted to 14.8 nM.
On to `C[C@H]1O[C@H](O[C@H]2CC[C@@]3(C)[C@H](CC[C@@H]4[C@@H]3CC[C@]3(C)[C@@H](C5=CC(=O)OC5)CC[C@]43O)C2)CC[C@@H]1O[C@@H]1CC[C@H](O[C@@H]2CC[C@H](O)[C@@H](C)O2)[C@@H](C)O1`, for which the CC50 at 72 h in data set [1] is 19000 nM; in [4], 15000 nM. The “Ratio CC50/EC50” value in data set [2] came to 7. Besides, the EC50 with Human betaherpesvirus 5 [3] came out at 2080 nM.
Regarding `C[C@H]1O[C@H](O[C@H]2[C@H](O)[C@H](O)[C@@H](O[C@H]3CC[C@@]4(C)[C@H](CC[C@@H]5[C@@H]4CC[C@]4(C)[C@@H](C6=CC(=O)OC6)CC[C@]54O)C3)O[C@@H]2C)[C@@H](O)[C@@H](O)[C@@H]1O`, the CC50 at 72 h in data set [1] came to 10000 nM; in data set [4], 6700 nM. In data set [2], the “Ratio CC50/EC50” value is 32. Also, in the data set with Human betaherpesvirus 5 [3], the EC50 is 209 nM.
On the same counts, the results for `C[C@]12CC[C@H](O[C@@H]3O[C@@H](CO)[C@H](O)[C@@H](O)[C@H]3O)C[C@H]1CC[C@@H]1[C@@H]2CC[C@]2(C)[C@@H](C3=CC(=O)OC3)CC[C@]12O` are 1900 nM, 900 nM, 127 and 7.3 nM.
`C[C@@H]1O[C@@H](O[C@@H]2[C@@H](O)[C@@H](O)[C@H](O[C@@H]3[C@@H](O)[C@@H](O)[C@H](O[C@H]4CC[C@@]5(C)[C@H](CC[C@@H]6[C@@H]5CC[C@]5(C)[C@@H](C7=CC(=O)OC7)CC[C@]65O)C4)O[C@H]3C)O[C@H]2C)[C@H](O)[C@H](O)[C@H]1O`: the CC50 at 72 h was determined as 11000 nM in [1] and 7000 nM in data set [4]. For the same compound, the “Ratio CC50/EC50” value in [2] is listed as 30. Also, the EC50 with Human betaherpesvirus 5 [3] is 232 nM.
As for `C[C@H]1O[C@H](O[C@H]2[C@H](O)[C@H](O)[C@@H](O[C@H]3[C@H](O)[C@H](O)[C@@H](O[C@H]4CC[C@@]5(C)[C@H](CC[C@@H]6[C@@H]5CC[C@]5(C)[C@@H](C7=CC(=O)OC7)CC[C@]65O)C4)O[C@@H]3C)O[C@@H]2C)[C@@H](O)[C@@H](O)[C@@H]1O`, the CC50 at 72 h in data set [1] was found to be 16000 nM; in [4] it was 10000 nM. In data set [2], the “Ratio CC50/EC50” value was 31. For the same compound, in the data set with Human betaherpesvirus 5 [3], the EC50 came to 320 nM.
With `C[C@H]1O[C@H](O[C@H]2CC[C@@]3(C)[C@H](CC[C@@H]4[C@@H]3CC[C@]3(C)[C@@H](C5=CC(=O)OC5)CC[C@]43O)C2)CC[C@@H]1O[C@@H]1CC[C@H](O)[C@@H](C)O1`, the CC50 at 72 h was determined as 1000 nM in data set [1] and 12100 nM in [4]. Further, the “Ratio CC50/EC50” value in data set [2] worked out at 15. Moreover, in the data set on Human betaherpesvirus 5 [3], the EC50 came out at 790 nM.
As for `C[C@@H]1O[C@@H](O[C@@H]2[C@@H](O)[C@@H](O)[C@H](O[C@H]3CC[C@@]4(C)[C@H](CC[C@@H]5[C@@H]4CC[C@]4(C)[C@@H](C6=CC(=O)OC6)CC[C@]54O)C3)O[C@H]2C)[C@H](O)[C@H](O)[C@H]1O`, the CC50 at 72 h in data set [1] came out at 6000 nM; in [4], 1500 nM. Further, the “Ratio CC50/EC50” value in data set [2] is recorded as 41. Besides, the EC50 with Human betaherpesvirus 5 [3] was 36.7 nM.
As to `C[C@H]1O[C@H](O[C@H]2CC[C@@]3(C)[C@H](CC[C@@H]4[C@@H]3CC[C@]3(C)[C@@H](C5=CC(=O)OC5)CC[C@]43O)C2)[C@@H](O)[C@@H](O)[C@@H]1O`, the CC50 at 72 h in [1] amounted to 3700 nM; in [4] it was 2300 nM. Further, the “Ratio CC50/EC50” value in [2] amounted to 86. Moreover, the EC50 in the data set with Human betaherpesvirus 5 [3] was found to be 26.6 nM.
For `C[C@@H]1O[C@@H](O[C@@H]2CC[C@H](O[C@@H]3CC[C@H](O[C@H]4CC[C@@]5(C)[C@H](CC[C@@H]6[C@@H]5CC[C@]5(C)[C@@H](C7=CC(=O)OC7)CC[C@]65O)C4)O[C@H]3C)O[C@H]2C)CC[C@H]1O`, in that order: 9000 nM, 2400 nM, 21 and 113 nM.
Regarding `C[C@@H]1O[C@@H](O[C@H]2C[C@@H](O)[C@]3(CO)[C@H]4[C@H](O)C[C@]5(C)[C@@H](C6=CC(=O)OC6)CC[C@]5(O)[C@@H]4CC[C@]3(O)C2)[C@H](O)[C@H](O)[C@H]1O` [OUABAIN], the results for the Activity result in the data set with HFF [6], in the data set on HFF [7] and in the data set with HFF [8] were “Active”, “Not Active” and “Not Active”, respectively.
For the compound `C[C@H]1O[C@@H](O[C@H]2[C@@H](O)C[C@H](O[C@H]3[C@@H](O)C[C@H](O[C@H]4CC[C@@]5(C)[C@H](CC[C@@H]6[C@@H]5CC[C@]5(C)[C@@H](C7=CC(=O)OC7)CC[C@]65O)C4)O[C@@H]3C)O[C@@H]2C)C[C@H](O)[C@@H]1O` [DIGITOXIN], the CC50 at 72 h in data set [1] came to 6000 nM; in data set [4] it was 2800 nM. Also, the Activity entry is reported as “Active” in the data set on HFF [6], “Not Active” with HFF [7] and “Not Active” in the data set on HFF [8]. Moreover, the “Ratio CC50/EC50” value in data set [2] was determined as 120. The inhibition at 72 h, 0.1 µM in data set [5] came out at 50%. Moreover, the inhibition result with Human betaherpesvirus 5 [9], with Human betaherpesvirus 5 [10], with Human betaherpesvirus 5 [11] and in the data set on Human betaherpesvirus 5 [12] was “Active” each time. Besides, the EC50 with Human betaherpesvirus 5 [3] was 23.3 nM.
